Experimental data taken from ChEMBL document CHEMBL5653631, “A Potent and Selective ULK1 Inhibitor Suppresses Autophagy and Sensitizes Cancer Cells to Nutrient Stress” (iScience, 2018).

Legend:
[1] = biological target: T1, SNF-related serine/threonine-protein kinase (Homo sapiens) (UniProt Q9NRH2); experiment: Inhibition of human recombinant SNRK at 500 nM in presence of ATP by radiometric assay relative to control
T1 sequence (whole entry): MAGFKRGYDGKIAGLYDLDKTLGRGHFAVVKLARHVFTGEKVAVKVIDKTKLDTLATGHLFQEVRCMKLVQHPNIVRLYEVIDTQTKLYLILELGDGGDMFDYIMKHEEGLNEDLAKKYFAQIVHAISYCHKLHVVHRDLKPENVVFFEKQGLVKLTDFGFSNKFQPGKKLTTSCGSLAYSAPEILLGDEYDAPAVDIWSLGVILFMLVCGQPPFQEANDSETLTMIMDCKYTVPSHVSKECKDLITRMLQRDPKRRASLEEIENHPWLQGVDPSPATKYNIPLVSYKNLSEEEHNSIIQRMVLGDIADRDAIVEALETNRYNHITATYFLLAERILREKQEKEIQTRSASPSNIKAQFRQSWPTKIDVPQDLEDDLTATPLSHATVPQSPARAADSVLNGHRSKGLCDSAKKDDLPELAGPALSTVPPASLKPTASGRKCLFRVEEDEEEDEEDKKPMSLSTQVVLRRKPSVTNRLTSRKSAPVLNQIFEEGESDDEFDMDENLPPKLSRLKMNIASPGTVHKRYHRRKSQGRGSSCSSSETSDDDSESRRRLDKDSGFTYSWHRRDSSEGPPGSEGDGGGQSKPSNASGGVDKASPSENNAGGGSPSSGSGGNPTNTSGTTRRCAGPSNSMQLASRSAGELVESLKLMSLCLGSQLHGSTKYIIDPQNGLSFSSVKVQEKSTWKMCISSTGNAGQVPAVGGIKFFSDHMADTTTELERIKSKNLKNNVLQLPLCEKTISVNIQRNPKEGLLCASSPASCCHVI

[2] = biological target: Tyrosine-protein kinase HCK (Homo sapiens) (UniProt P08631); experiment: Inhibition of human recombinant HCK at 500 nM in presence of ATP by radiometric assay relative to control
[3] = biological target: Calcium/calmodulin-dependent protein kinase kinase 2 (Homo sapiens) (UniProt Q96RR4); experiment: Inhibition of human recombinant CaMKK2 at 500 nM related to control ULK1
[4] = biological target: T2, Eukaryotic elongation factor 2 kinase (Homo sapiens) (UniProt O00418); experiment: Inhibition of human recombinant eEF2K at 15 nM in presence of ATP by radiometric assay relative to control
T2 sequence (whole entry): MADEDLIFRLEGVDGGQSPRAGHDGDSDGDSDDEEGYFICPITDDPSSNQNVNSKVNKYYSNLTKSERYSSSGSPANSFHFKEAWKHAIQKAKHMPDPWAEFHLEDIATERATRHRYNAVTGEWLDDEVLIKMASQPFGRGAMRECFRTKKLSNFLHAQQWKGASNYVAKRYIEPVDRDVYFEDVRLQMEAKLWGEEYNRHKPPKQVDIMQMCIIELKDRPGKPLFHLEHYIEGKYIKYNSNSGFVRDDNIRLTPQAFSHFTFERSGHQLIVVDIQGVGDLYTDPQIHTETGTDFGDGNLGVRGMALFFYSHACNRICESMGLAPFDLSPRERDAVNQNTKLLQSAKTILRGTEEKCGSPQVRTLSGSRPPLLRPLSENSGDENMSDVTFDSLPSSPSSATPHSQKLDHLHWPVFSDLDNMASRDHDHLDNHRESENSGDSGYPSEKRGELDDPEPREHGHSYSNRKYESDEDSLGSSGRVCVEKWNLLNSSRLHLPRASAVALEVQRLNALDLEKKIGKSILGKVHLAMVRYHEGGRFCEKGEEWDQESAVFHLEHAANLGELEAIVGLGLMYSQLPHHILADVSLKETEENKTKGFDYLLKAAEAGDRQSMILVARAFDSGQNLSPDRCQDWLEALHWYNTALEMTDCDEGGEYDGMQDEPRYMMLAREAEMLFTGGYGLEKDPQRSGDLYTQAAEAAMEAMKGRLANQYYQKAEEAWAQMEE

[5] = biological target: Vascular endothelial growth factor receptor 2 (Homo sapiens) (UniProt P35968); experiment: Inhibition of human recombinant KDR at 15 nM related to control ULK1
[6] = biological target: Misshapen-like kinase 1 (Homo sapiens) (UniProt Q8N4C8); experiment: Inhibition of human recombinant MINK at 15 nM related to control ULK1
[7] = biological target: Death-associated protein kinase 2 (Homo sapiens) (UniProt Q9UIK4); experiment: Inhibition of human recombinant DAPK2 at 40 nM related to control ULK1
[8] = biological target: T3, Activin receptor type-1B (Homo sapiens) (UniProt P36896); experiment: Inhibition of human recombinant ALK4 at 40 nM in presence of ATP by radiometric assay relative to control
T3 sequence (whole entry): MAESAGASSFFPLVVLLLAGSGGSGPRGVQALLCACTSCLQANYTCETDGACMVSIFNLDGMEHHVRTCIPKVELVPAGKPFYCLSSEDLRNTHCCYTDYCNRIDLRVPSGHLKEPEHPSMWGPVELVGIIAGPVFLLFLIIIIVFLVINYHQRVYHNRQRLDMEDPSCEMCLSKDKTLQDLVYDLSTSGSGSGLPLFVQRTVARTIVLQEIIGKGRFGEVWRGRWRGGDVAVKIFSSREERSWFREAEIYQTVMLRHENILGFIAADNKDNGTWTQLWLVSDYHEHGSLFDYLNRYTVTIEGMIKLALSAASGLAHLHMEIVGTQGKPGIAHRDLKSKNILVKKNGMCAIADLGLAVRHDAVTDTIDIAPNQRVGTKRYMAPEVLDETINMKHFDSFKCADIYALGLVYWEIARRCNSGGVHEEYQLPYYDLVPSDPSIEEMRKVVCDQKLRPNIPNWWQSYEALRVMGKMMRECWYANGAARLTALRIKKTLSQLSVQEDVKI
Method in brief: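 Panel of 327 recombinant human kinases, each assayed in vitro by radiometric activity assay in duplicate at a single inhibitor concentration per compound, chosen with reference to its ULK1 inhibition. Activity remaining was expressed as percent of vehicle control, and percent inhibition was calculated as 100 minus percent activity remaining.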

[9] = biological target: Tau-tubulin kinase 2 (Homo sapiens) (UniProt Q6IQ55); experiment: Inhibition of human recombinant TTBK2 at 40 nM in presence of ATP by radiometric assay relative to control
Chain of Tau-tubulin kinase 2 (Homo sapiens) (Q6IQ55 whole entry): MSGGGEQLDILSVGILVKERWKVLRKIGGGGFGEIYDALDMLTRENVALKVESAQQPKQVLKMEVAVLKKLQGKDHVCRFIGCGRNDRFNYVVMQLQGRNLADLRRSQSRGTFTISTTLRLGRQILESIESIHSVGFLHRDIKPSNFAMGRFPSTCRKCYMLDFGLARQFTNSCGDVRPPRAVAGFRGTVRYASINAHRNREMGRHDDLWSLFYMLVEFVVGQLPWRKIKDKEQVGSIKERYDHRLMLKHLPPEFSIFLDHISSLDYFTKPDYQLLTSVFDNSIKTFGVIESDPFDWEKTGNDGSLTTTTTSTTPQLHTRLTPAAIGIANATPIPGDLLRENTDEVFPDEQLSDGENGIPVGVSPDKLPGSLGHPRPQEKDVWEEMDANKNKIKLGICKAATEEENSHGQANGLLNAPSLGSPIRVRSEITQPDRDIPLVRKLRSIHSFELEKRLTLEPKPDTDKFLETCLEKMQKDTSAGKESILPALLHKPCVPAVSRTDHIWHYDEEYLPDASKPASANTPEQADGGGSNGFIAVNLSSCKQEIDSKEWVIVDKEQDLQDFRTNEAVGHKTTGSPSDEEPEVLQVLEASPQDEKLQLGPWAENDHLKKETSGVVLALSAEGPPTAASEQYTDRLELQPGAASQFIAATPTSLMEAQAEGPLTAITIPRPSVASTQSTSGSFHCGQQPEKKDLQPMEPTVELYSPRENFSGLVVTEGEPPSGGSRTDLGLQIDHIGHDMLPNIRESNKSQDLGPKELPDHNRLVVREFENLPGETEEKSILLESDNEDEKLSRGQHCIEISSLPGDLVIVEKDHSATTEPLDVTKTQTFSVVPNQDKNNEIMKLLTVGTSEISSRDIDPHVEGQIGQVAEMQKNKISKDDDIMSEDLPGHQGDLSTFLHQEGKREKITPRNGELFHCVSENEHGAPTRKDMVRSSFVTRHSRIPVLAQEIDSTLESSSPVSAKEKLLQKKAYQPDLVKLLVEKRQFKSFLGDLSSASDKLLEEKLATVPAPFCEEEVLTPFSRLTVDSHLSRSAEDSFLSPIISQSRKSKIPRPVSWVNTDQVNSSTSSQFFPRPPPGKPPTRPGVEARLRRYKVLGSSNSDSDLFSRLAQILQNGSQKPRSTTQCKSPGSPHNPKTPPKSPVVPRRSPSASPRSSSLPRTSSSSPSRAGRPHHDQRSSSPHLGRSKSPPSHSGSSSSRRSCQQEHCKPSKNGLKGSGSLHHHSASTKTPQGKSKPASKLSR

Chain of Vascular endothelial growth factor receptor 2 (Homo sapiens) (P35968 whole entry): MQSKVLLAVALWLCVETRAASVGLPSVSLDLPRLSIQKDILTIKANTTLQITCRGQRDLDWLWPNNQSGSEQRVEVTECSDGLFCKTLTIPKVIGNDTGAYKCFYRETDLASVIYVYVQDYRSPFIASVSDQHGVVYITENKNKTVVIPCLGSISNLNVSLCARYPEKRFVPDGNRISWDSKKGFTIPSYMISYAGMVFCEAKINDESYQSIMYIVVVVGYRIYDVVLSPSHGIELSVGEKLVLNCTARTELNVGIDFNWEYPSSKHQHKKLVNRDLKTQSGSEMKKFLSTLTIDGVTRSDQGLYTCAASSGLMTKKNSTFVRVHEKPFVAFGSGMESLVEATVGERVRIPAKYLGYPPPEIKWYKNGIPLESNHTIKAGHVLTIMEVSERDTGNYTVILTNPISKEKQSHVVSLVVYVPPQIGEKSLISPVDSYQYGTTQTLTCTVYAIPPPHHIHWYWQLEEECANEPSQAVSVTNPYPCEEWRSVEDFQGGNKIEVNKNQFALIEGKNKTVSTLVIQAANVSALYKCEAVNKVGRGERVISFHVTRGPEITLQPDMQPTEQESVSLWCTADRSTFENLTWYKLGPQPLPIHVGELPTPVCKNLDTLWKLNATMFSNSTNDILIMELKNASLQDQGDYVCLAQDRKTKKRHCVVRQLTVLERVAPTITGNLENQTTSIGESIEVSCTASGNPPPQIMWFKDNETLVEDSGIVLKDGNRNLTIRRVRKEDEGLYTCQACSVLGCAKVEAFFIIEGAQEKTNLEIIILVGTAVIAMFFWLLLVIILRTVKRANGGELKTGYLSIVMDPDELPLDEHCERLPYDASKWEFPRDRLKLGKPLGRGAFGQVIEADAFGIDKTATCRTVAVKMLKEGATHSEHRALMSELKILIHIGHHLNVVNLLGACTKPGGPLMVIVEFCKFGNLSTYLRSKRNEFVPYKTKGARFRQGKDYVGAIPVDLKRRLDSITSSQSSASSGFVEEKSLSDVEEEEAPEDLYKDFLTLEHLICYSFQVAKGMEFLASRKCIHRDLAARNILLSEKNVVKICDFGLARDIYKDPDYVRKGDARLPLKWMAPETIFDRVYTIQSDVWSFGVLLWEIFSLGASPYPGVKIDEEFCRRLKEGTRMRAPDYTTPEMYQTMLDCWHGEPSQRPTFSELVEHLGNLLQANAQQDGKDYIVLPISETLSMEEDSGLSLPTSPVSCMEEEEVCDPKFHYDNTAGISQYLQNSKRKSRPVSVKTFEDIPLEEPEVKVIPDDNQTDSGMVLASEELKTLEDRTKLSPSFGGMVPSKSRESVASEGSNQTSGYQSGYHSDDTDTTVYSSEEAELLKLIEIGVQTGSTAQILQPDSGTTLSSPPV
Chain of Calcium/calmodulin-dependent protein kinase kinase 2 (Homo sapiens) (Q96RR4 2-588 limits assumed): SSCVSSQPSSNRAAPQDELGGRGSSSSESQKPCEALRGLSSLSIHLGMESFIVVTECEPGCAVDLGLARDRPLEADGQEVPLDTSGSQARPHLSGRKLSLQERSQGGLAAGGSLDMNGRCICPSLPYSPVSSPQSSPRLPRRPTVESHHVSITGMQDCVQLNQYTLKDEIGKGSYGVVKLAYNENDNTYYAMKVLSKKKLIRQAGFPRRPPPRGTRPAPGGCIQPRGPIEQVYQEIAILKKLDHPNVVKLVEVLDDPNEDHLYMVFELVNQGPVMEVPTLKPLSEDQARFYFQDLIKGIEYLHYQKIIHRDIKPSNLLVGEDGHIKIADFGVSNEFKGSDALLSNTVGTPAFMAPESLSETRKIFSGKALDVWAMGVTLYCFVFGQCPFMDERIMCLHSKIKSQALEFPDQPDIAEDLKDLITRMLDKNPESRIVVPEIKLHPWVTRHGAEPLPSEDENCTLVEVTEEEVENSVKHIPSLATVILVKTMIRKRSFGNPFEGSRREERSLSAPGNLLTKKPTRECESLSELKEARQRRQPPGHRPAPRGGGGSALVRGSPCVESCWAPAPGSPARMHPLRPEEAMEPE
Chain of Misshapen-like kinase 1 (Homo sapiens) (Q8N4C8 whole entry, looked up): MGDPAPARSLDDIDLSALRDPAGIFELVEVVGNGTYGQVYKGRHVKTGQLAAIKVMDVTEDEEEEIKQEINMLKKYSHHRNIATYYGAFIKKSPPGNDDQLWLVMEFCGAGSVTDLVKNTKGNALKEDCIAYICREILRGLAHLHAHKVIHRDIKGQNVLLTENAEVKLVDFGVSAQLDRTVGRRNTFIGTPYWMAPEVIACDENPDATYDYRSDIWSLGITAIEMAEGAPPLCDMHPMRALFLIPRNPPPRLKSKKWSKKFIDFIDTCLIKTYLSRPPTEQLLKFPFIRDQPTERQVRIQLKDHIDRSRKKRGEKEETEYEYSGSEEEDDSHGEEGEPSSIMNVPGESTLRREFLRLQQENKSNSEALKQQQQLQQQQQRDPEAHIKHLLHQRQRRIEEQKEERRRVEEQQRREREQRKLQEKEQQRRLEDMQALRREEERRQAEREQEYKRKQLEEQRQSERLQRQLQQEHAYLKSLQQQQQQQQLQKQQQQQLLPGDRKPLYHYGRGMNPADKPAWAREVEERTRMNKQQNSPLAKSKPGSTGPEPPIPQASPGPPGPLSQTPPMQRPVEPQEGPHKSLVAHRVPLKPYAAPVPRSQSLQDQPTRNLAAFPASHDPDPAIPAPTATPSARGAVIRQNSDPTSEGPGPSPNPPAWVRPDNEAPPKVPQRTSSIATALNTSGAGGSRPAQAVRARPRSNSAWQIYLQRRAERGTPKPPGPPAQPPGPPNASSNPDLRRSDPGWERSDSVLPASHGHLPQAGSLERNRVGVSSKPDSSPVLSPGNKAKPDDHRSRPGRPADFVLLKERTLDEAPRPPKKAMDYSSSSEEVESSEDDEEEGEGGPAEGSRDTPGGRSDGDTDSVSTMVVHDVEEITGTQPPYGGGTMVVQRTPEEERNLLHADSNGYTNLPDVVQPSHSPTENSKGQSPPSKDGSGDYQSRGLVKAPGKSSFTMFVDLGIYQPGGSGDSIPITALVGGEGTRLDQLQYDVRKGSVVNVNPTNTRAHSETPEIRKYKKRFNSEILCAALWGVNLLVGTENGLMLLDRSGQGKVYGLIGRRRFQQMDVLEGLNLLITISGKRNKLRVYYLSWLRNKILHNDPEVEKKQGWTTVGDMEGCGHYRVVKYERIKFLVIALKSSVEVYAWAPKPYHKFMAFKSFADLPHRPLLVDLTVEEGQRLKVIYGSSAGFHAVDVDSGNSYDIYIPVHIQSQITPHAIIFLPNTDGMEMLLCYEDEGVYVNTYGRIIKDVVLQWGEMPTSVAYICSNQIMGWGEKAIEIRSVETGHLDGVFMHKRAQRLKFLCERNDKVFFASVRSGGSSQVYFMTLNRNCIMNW
Chain of Tyrosine-protein kinase HCK (Homo sapiens) (P08631 2-526 limits assumed): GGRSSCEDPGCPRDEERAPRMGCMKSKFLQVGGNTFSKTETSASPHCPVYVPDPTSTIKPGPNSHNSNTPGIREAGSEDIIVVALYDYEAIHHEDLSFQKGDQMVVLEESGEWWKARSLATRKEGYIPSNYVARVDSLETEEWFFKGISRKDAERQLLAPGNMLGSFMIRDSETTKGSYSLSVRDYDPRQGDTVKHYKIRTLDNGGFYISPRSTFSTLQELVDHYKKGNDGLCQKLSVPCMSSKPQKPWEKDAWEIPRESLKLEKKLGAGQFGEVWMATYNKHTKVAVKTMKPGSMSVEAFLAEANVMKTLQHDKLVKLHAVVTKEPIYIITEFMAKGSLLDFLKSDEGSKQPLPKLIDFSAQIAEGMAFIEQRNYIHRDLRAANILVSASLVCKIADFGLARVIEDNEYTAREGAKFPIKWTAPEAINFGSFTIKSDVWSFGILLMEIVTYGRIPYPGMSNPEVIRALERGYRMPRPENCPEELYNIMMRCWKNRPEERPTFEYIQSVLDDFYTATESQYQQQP

SMILES: CNC(=O)c1ccccc1Oc1nc(Nc2cc(OC)c(OC)c(OC)c2)ncc1Br
- inhibition [1]: 0%
- inhibition [2]: 17%
- fold change (FC) [3]: 0.05

SMILES: CC(C)[C@H](NC(=O)c1cc(-c2cnn3cc(-c4ccc(OCCN5CCCCC5)cc4)cnc23)cs1)C(F)(F)F
- inhibition [4]: 10%
- fold change (FC) [5]: 0.23
- fold change (FC) [6]: 0.05

SMILES: O=C(N[C@@H](C1CC1)C(F)(F)F)c1cc(-c2cnn3cc(-c4ccc(F)cc4)cnc23)cs1
- fold change (FC) [7]: 0
- inhibition [8]: 0%
- inhibition [9]: 0%
